According to ChEMBL document CHEMBL3616442, “Unconventional Knoevenagel-type indoles: Synthesis and cell-based studies for the identification of pro-apoptotic agents” (Eur J Med Chem, 2015):

Legend:
Type in all cases: functional
HL-60(TB) = experiment: Growth inhibition of human HL-60(TB) cells after 48 hrs by sulforhodamine B assay; conditions: HL-60, 48 h
Procedure, shortened: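 NCI 60-cell-line screen, HL-60(TB) included. Compound given at five 10-fold dilutions from 10^-4 to 10^-8 M. Cells exposed for the last 48 h of a 72 h incubation. Growth or viability estimated by sulforhodamine B protein assay. GI50 is the concentration giving 50% growth inhibition. Values outside the tested range are reported as greater or less than the highest or lowest concentration.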

OVCAR-5 = experiment: Growth inhibition of human OVCAR5 cells after 48 hrs by sulforhodamine B assay; conditions: OVCAR-5, 48 h
[1] = Growth inhibition of human Hs 578T cells after 48 hrs by sulforhodamine B assay
Procedure, shortened: (§1)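 NCI 60-cell-line screen. Compounds tested at five 10-fold dilutions from 10^-4 to 10^-8 M. Cells exposed for the last 48 h of a 72 h incubation, growth estimated by sulforhodamine B protein assay. GI50 is the concentration giving 50% growth inhibition. Values beyond the tested range are expressed as greater or lesser than the extreme concentration.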

OVCAR-3 = experiment: Growth inhibition of human OVCAR3 cells after 48 hrs by sulforhodamine B assay; conditions: OVCAR-3, 48 h; procedure, shortened: as §1
NCI-H226 = experiment: Growth inhibition of human NCI-H226 cells after 48 hrs by sulforhodamine B assay; conditions: NCI-H226, 48 h; procedure, shortened: as §1
KM12 = experiment: Growth inhibition of human KM12 cells after 48 hrs by sulforhodamine B assay; conditions: KM12, 48 h; procedure, shortened: as §1
[2] = Growth inhibition of human HOP92 cells after 48 hrs by sulforhodamine B assay; conditions: HOP-92, 48 h; procedure, shortened: as §1
[3] = Growth inhibition of human MOLT4 cells after 48 hrs by sulforhodamine B assay; conditions: MOLT-4, 48 h; procedure, shortened: as §1
[4] = Growth inhibition of human HCC2998 cells after 48 hrs by sulforhodamine B assay; conditions: HCC 2998, 48 h; procedure, shortened: as §1
OVCAR-4 = experiment: Growth inhibition of human OVCAR4 cells after 48 hrs by sulforhodamine B assay; conditions: OVCAR-4, 48 h; procedure, shortened: as §1
SNB-75 = experiment: Growth inhibition of human SNB75 cells after 48 hrs by sulforhodamine B assay; conditions: SNB-75, 48 h
HOP-62 = experiment: Growth inhibition of human HOP62 cells after 48 hrs by sulforhodamine B assay; conditions: HOP-62, 48 h; procedure, shortened: as §1
UACC-62 = experiment: Growth inhibition of human UACC62 cells after 48 hrs by sulforhodamine B assay; conditions: UACC-62, 48 h
HT-29 = experiment: Growth inhibition of human HT-29 cells after 48 hrs by sulforhodamine B assay; conditions: HT-29, 48 h; procedure, shortened: as §1
[5] = Growth inhibition of human SF539 cells after 48 hrs by sulforhodamine B assay; conditions: SF-539, 48 h
K562 = experiment: Growth inhibition of human K562 cells after 48 hrs by sulforhodamine B assay; conditions: K562, 48 h; procedure, shortened: as §1
NCI-H522 = experiment: Growth inhibition of human NCI-H522 cells after 48 hrs by sulforhodamine B assay; conditions: NCI-H522, 48 h; procedure, shortened: as §1
TK-10 = experiment: Growth inhibition of human TK10 cells after 48 hrs by sulforhodamine B assay; conditions: TK-10, 48 h
SK-MEL-2 = experiment: Growth inhibition of human SK-MEL-2 cells after 48 hrs by sulforhodamine B assay; conditions: SK-MEL-2, 48 h
NCI-H322M = experiment: Growth inhibition of human NCI-H322M cells after 48 hrs by sulforhodamine B assay; procedure, shortened: as §1
NCI-H460 = experiment: Growth inhibition of human NCI-H460 cells after 48 hrs by sulforhodamine B assay; conditions: NCI-H460, 48 h; procedure, shortened: as §1
A498 = experiment: Growth inhibition of human A498 cells after 48 hrs by sulforhodamine B assay; conditions: A498, 48 h; procedure, shortened: as §1
NCI-H23 = experiment: Growth inhibition of human NCI-H23 cells after 48 hrs by sulforhodamine B assay; conditions: NCI-H23, 48 h; procedure, shortened: as §1
PC-3 = experiment: Growth inhibition of human PC3 cells after 48 hrs by sulforhodamine B assay; conditions: PC-3, 48 h
SK-MEL-5 = experiment: Growth inhibition of human SK-MEL-5 cells after 48 hrs by sulforhodamine B assay; conditions: SK-MEL-5, 48 h
UACC-257 = experiment: Growth inhibition of human UACC257 cells after 48 hrs by sulforhodamine B assay; conditions: UACC-257, 48 h
CAKI-1 = experiment: Growth inhibition of human CAKI-1 cells after 48 hrs by sulforhodamine B assay; conditions: CAKI-1, 48 h; procedure, shortened: as §1
ACHN = experiment: Growth inhibition of human ACHN cells after 48 hrs by sulforhodamine B assay; procedure, shortened: as §1
SNB-19 = experiment: Growth inhibition of human SNB19 cells after 48 hrs by sulforhodamine B assay; conditions: SNB-19, 48 h
Malme-3M = experiment: Growth inhibition of human MALME-3M cells after 48 hrs by sulforhodamine B assay; procedure, shortened: as §1
SN12C = experiment: Growth inhibition of human SN12C cells after 48 hrs by sulforhodamine B assay
A549 = experiment: Growth inhibition of human A549 cells after 48 hrs by sulforhodamine B assay; conditions: A549, 48 h; procedure, shortened: as §1
[6] = Growth inhibition of human BT549 cells after 48 hrs by sulforhodamine B assay; conditions: BT-549, 48 h; procedure, shortened: as §1
U-251 = experiment: Growth inhibition of human U251 cells after 48 hrs by sulforhodamine B assay; conditions: U-251, 48 h
[7] = Growth inhibition of human SF295 cells after 48 hrs by sulforhodamine B assay; conditions: SF-295, 48 h
OVCAR-8 = experiment: Growth inhibition of human OVCAR8 cells after 48 hrs by sulforhodamine B assay; conditions: OVCAR-8, 48 h
MDA-MB-468 = experiment: Growth inhibition of human MDA-MB-468 cells after 48 hrs by sulforhodamine B assay; conditions: MDA-MB-468, 48 h; procedure, shortened: as §1
MDA-MB-435 = experiment: Growth inhibition of human MDA-MB-435 cells after 48 hrs by sulforhodamine B assay; conditions: MDA-MB-435, 48 h; procedure, shortened: as §1
SW-620 = experiment: Growth inhibition of human SW620 cells after 48 hrs by sulforhodamine B assay; conditions: SW-620, 48 h
HCT-15 = experiment: Growth inhibition of human HCT15 cells after 48 hrs by sulforhodamine B assay; conditions: HCT-15, 48 h; procedure, shortened: as §1
786-0 = experiment: Growth inhibition of human 786-0 cells after 48 hrs by sulforhodamine B assay; conditions: 786-0, 48 h; procedure, shortened: as §1
T47D = experiment: Growth inhibition of human T47D cells after 48 hrs by sulforhodamine B assay
[8] = Growth inhibition of human NCI-ADR-RES cells after 48 hrs by sulforhodamine B assay; procedure, shortened: as §1
CCRF-CEM = experiment: Growth inhibition of human CCRF-CEM cells after 48 hrs by sulforhodamine B assay; procedure, shortened: as §1
[9] = Growth inhibition of human RPMI8226 cells after 48 hrs by sulforhodamine B assay; conditions: RPMI-8226, 48 h
[10] = Growth inhibition of human RXF393 cells after 48 hrs by sulforhodamine B assay; conditions: RXF 393, 48 h

Structure (SMILES): COc1ccc2[nH]c(-c3ccccc3)c(/C=C(\C#N)S(=O)(=O)c3ccccc3)c2c1
- GI50 (HL-60(TB)): 2400 nM
- GI50 (OVCAR-5): 37300 nM
- GI50 [1]: 7600 nM
- GI50 (OVCAR-3): 5000 nM
- GI50 (NCI-H226): 9400 nM
- GI50 (KM12): 3000 nM
- GI50 [2]: 6100 nM
- GI50 [3]: 4700 nM
- GI50 [4]: 18700 nM
- GI50 (OVCAR-4): 8300 nM
- GI50 (SNB-75): 5900 nM
- GI50 (HOP-62): 8300 nM
- GI50 (UACC-62): 3800 nM
- GI50 (HT-29): 3500 nM
- GI50 [5]: 5500 nM
- GI50 (K562): 1400 nM
- GI50 (NCI-H522): 4000 nM
- GI50 (TK-10): 17500 nM
- GI50 (SK-MEL-2): 3700 nM
- GI50 (NCI-H322M): 30100 nM
- GI50 (NCI-H460): 4600 nM
- GI50 (A498): 9300 nM
- GI50 (NCI-H23): 8000 nM
- GI50 (PC-3): 8300 nM
- GI50 (SK-MEL-5): 3100 nM
- GI50 (UACC-257): 4900 nM
- GI50 (CAKI-1): 4500 nM
- GI50 (ACHN): 12900 nM
- GI50 (SNB-19): 13500 nM
- GI50 (Malme-3M): 19400 nM
- GI50 (SN12C): 7800 nM
- GI50 (A549): 6000 nM
- GI50 [6]: 11600 nM
- GI50 (U-251): 4600 nM
- GI50 [7]: 2800 nM
- GI50 (OVCAR-8): 7800 nM
- GI50 (MDA-MB-468): 4200 nM
- GI50 (MDA-MB-435): 1100 nM
- GI50 (SW-620): 4000 nM
- GI50 (HCT-15): 4000 nM
- GI50 (786-0): 6100 nM
- GI50 (T47D): 5200 nM
- GI50 [8]: 3800 nM
- GI50 (CCRF-CEM): 6500 nM

Structure (SMILES): COc1ccc(-c2[nH]c3ccccc3c2C=C(C#N)C#N)cc1
- GI50 (HL-60(TB)): 271 nM
- GI50 (OVCAR-5): 1800 nM
- GI50 [1]: 241 nM
- GI50 (OVCAR-3): 265 nM
- GI50 (NCI-H226): 1100 nM
- GI50 (KM12): 374 nM
- GI50 [2]: 1200 nM
- GI50 [3]: 578 nM
- GI50 [4]: 751 nM
- GI50 (OVCAR-4): 798 nM
- GI50 (SNB-75): 418 nM
- GI50 (HOP-62): 1200 nM
- GI50 (UACC-62): 357 nM
- GI50 (HT-29): 354 nM
- GI50 [5]: 263 nM
- GI50 (K562): 343 nM
- GI50 (NCI-H522): 798 nM
- GI50 (TK-10): 925 nM
- GI50 (SK-MEL-2): 763 nM
- GI50 (NCI-H322M): 490 nM
- GI50 (NCI-H460): 359 nM
- GI50 (A498): 458 nM
- GI50 (NCI-H23): 600 nM
- GI50 (PC-3): 547 nM
- GI50 (SK-MEL-5): 350 nM
- GI50 (UACC-257): 424 nM
- GI50 (CAKI-1): 679 nM
- GI50 (ACHN): 2300 nM
- GI50 (SNB-19): 1800 nM
- GI50 (Malme-3M): 874 nM
- GI50 (SN12C): 1200 nM
- GI50 (A549): 700 nM
- GI50 [9]: 490 nM
- GI50 [6]: 769 nM
- GI50 (U-251): 483 nM
- GI50 [7]: 336 nM
- GI50 (OVCAR-8): 1200 nM
- GI50 (MDA-MB-468): 418 nM
- GI50 (MDA-MB-435): 128 nM
- GI50 (SW-620): 440 nM
- GI50 (HCT-15): 593 nM
- GI50 (786-0): 720 nM
- GI50 (T47D): 481 nM
- GI50 [10]: 518 nM
- GI50 [8]: 343 nM
- GI50 (CCRF-CEM): 352 nM
